{
  "source": "ChEMBL document CHEMBL1134785",
  "about": "“Synthesis and biological evaluation of prostaglandin-F alkylphosphinic acid derivatives as bone anabolic agents for the treatment of osteoporosis” (J Med Chem, 2001)",
  "key": {"[1]": {"test_system": "Rattus norvegicus", "assay": "Directly measured thickness(um) using micro Computed Tomography(CT) after a dose of 30 ug/kg in Vertebral Bone", "assay_type": "functional", "outline": "(§1)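 Micro-CT of the fifth lumbar vertebra, measuring cancellous bone volume and architecture. Rats were 6 months old, OVX 60 days before treatment, then dosed daily for 60 days. Test-agent doses were 10–3000 µg/kg, given as a once-daily subcutaneous injection; 6 mg/kg/day was given to the positive-control group. Groups were compared with vehicle by ANOVA plus LSD test.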"}, "[2]": {"test_system": "Rattus norvegicus", "assay": "Derived trabecular no […]measured using micro Computed Tomography(CT) after a dose of 3000 ug/kg in Vertebral Bone", "assay_type": "functional, Trabecula", "outline": "as §1"}, "[3]": {"test_system": "Rattus norvegicus", "assay": "Mineralizing surface/bone surface(%) measured Histomorphometrically after a dose of 10 ug/kg in proximal tibial metaphysis", "assay_type": "functional", "outline": "(§2)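 Ovariectomized six-month-old rats, 6-8 per group, were dosed subcutaneously once daily at 0.01–3.0 mg/kg for 60 days, starting 60 days after surgery. Vehicle was acetate-buffered saline, methylcellulose and polyoxyethylenesorbitan monooleate. Labels were xylenol orange 90 mg/kg pretreatment and calcein 10 mg/kg at 14 and 4 days before necropsy. Histomorphometry covered the proximal tibial metaphysis, 1–4 mm distal to the growth plate–metaphyseal junction. ANOVA/LSD versus vehicle.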"}, "[4]": {"test_system": "Rattus norvegicus", "assay": "Mineral apposition rate ([…])bone measured Histomorphometrically after a dose of 3000 ug/kg in proximal tibial metaphysis", "assay_type": "functional", "outline": "as §2"}, "[5]": {"test_system": "Rattus norvegicus", "assay": "Bone formation rate/tissue volume (%/year)bone measured Histomorphometrically after a dose of 10 ug/kg in proximal tibial metaphysis", "assay_type": "functional", "details": "at 10 µg/kg"}, "[6]": {"test_system": "Rattus norvegicus", "assay": "Bone Volume /Tissue Volume (%)measured using micro Computed Tomography(CT) after a dose of 1000 ug/kg in Vertebral Bone", "assay_type": "functional", "details": "at 1000 µg/kg"}, "[7]": {"assay": "Dissociation constant was determined", "assay_type": "physicochemical"}, "[8]": {"test_system": "Rattus norvegicus", "assay": "Bone formation rate/bone volume (%/year) bone measured histomorphometrically after a dose of 1000 ug/kg in proximal tibial metaphysis", "assay_type": "functional", "details": "at 1000 µg/kg"}, "[9]": {"test_system": "Rattus norvegicus", "assay": "Endosteal mineralizing surface Histomorphometrically after a dose of 3000 ug/kg in tibial diaphysis", "assay_type": "functional", "outline": "(§3)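 Six-month-old rats, bilaterally ovariectomized, 6-8 per group, on natural chow. After 60 days they received once-daily subcutaneous dosing for 60 days at 0.01–3.0 mg/kg. Vehicle was acetate-buffered saline with methylcellulose and polyoxyethylenesorbitan monooleate. Labels were xylenol orange 90 mg/kg before treatment and calcein 10 mg/kg 14 and 4 days before sacrifice. Tibial histomorphometry was read under fluorescent light, with ANOVA/LSD versus vehicle.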"}, "[10]": {"test_system": "Rattus norvegicus", "assay": "Bone Volume /Tissue Volume (%)measured Histomorphometrically after a dose of 3000 ug/kg in proximal tibial metaphysis", "assay_type": "functional", "details": "at 3000 µg/kg"}, "[11]": {"test_system": "Rattus norvegicus", "assay": "Bone Volume /Tissue Volume (%)measured using micro Computed Tomography(CT) after a dose of 3000 ug/kg in Vertebral Bone", "assay_type": "functional", "details": "at 3000 µg/kg"}, "[12]": {"test_system": "Rattus norvegicus", "assay": "Bone Volume /Tissue Volume (%)measured Histomorphometrically after a dose of 10 ug/kg in proximal tibial metaphysis", "assay_type": "functional", "details": "at 10 µg/kg"}, "[13]": {"test_system": "Rattus norvegicus", "assay": "Marrow area (mm) measured Histomorphometrically after a dose of 100 ug/kg in tibial diaphysis", "assay_type": "functional", "outline": "as §3"}, "[14]": {"test_system": "Rattus norvegicus", "assay": "Periosteal mineral apposition rate ([…]) measured Histomorphometrically after a dose of 10 ug/kg in tibial diaphysis", "assay_type": "functional", "outline": "as §3"}, "[15]": {"test_system": "Rattus norvegicus", "assay": "Derived trabecular thickness (um) measured using micro Computed Tomography(CT) after a dose of 1000 ug/kg in Vertebral Bone", "assay_type": "functional, Trabecula", "outline": "as §1"}, "[16]": {"test_system": "Rattus norvegicus", "assay": "Directly measured thickness(um) using micro Computed Tomography(CT) after a dose of 10 ug/kg in Vertebral Bone", "assay_type": "functional", "outline": "as §1"}, "[17]": {"test_system": "Rattus norvegicus", "assay": "Derived trabecular no […]measured using micro Computed Tomography(CT) after a dose of 30 ug/kg in Vertebral Bone", "assay_type": "functional, Trabecula", "outline": "as §1"}, "[18]": {"test_system": "Rattus norvegicus", "assay": "Marrow area (mm) measured Histomorphometrically after a dose of 1000 ug/kg in tibial diaphysis", "assay_type": "functional", "outline": "as §3"}, "[19]": {"test_system": "Rattus norvegicus", "assay": "Periosteal mineral apposition rate ([…]) measured Histomorphometrically after a dose of 30 ug/kg in tibial diaphysis", "assay_type": "functional", "outline": "as §3"}, "[20]": {"test_system": "Rattus norvegicus", "assay": "Trabecular thickness […] measured Histomorphometrically after a dose of 300 ug/kg in proximal tibial metaphysis", "assay_type": "functional, Trabecula", "outline": "(§4)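 Six-month-old rats were ovariectomized, and 60 days later daily subcutaneous dosing began for 60 days, with vehicle of acetate-buffered saline, methylcellulose and polysorbate. Xylenol orange (90 mg/kg) labelled bone pre-treatment and calcein (10 mg/kg) 14 and 4 days pre-sacrifice. Histomorphometry covered the proximal tibial metaphysis 1-4 mm distal to the growth plate-metaphyseal junction. Groups were 6-8 rats, compared by ANOVA/LSD vs vehicle.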"}, "[21]": {"test_system": "Rattus norvegicus", "assay": "Trabecular no (mm)measured Histomorphometrically after a dose of 30 ug/kg in proximal tibial metaphysis", "assay_type": "functional, Trabecula", "outline": "as §4"}, "[22]": {"test_system": "Rattus norvegicus", "assay": "Mineralizing surface/bone surface(%) measured Histomorphometrically after a dose of 3000 ug/kg in proximal tibial metaphysis", "assay_type": "functional", "outline": "as §2"}, "[23]": {"target": "T1, Prostaglandin E2 receptor EP3 subtype (Homo sapiens, UniProt P43115)", "T1 sequence (P43115 whole entry)": "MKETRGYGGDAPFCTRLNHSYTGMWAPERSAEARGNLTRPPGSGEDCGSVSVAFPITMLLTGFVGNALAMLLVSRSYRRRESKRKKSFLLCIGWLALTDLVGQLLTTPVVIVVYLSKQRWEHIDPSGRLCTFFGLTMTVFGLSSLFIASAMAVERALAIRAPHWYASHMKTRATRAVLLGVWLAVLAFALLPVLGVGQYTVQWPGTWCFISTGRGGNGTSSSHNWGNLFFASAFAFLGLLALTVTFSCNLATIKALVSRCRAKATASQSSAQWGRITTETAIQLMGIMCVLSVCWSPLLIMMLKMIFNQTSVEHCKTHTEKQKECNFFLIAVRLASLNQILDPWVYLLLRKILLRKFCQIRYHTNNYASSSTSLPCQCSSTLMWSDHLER", "assay": "In vitro binding at EP3 human prostaglandin receptor using [3H]PGE-2 as radioligand", "outline": "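Receptors stably expressed in CHO cells, collected 4-5 days after seeding. Membranes made by lysis (Tris, EDTA, protease inhibitors) and 100000g pellet, then resuspended at 1 mg protein/mL in TME. Radioligands at 5 nM: [3H]PGE2 for EP2/EP3/EP4, [3H]Iloprost for IP, [3H]SQ-29548 for TP. Competition binding with filtration and counting.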"}, "[24]": {"test_system": "Rattus norvegicus", "assay": "Derived trabecular thickness (um) measured using micro Computed Tomography(CT) after a dose of 100 ug/kg in Vertebral Bone", "assay_type": "functional, Trabecula", "outline": "as §1"}, "[25]": {"test_system": "Rattus norvegicus", "assay": "Endosteal mineralizing surface Histomorphometrically after a dose of 100 ug/kg in tibial diaphysis", "assay_type": "functional", "outline": "as §3"}, "[26]": {"test_system": "Rattus norvegicus", "assay": "Bone Volume /Tissue Volume (%)measured using micro Computed Tomography(CT) after a dose of 10 ug/kg in Vertebral Bone", "assay_type": "functional", "details": "at 10 µg/kg"}, "[27]": {"test_system": "Rattus norvegicus", "assay": "Trabecular thickness […] measured Histomorphometrically after a dose of 100 ug/kg in proximal tibial metaphysis", "assay_type": "functional, Trabecula", "outline": "as §4"}, "[28]": {"test_system": "Rattus norvegicus", "assay": "Mineral apposition rate ([…])bone measured Histomorphometrically after a dose of 10 ug/kg in tibial diaphysis", "assay_type": "functional", "outline": "as §3"}, "[29]": {"test_system": "Rattus norvegicus", "assay": "Mineral apposition rate ([…])bone measured Histomorphometrically after a dose of 1000 ug/kg in tibial diaphysis", "assay_type": "functional", "outline": "as §3"}},
  "data": [
    {"smiles": "CP(=O)(O)CCC/C=C\\C[C@@H]1[C@@H](/C=C/[C@@H](O)COc2ccccc2)[C@H](O)C[C@@H]1O", "values": [
      {"measurement": "Directly measured thickness", "setting": "[1]", "value": 126, "unit": "µm"},
      {"measurement": "Derived trabecular number", "setting": "[2]", "value": 4.71, "unit": "mm-1"},
      {"measurement": "Activity", "setting": "[3]", "value": 28.37, "unit": "%"},
      {"measurement": "Mineral apposition rate", "setting": "[4]", "value": 0.94, "unit": "µm/day"},
      {"measurement": "Activity", "setting": "[5]", "value": 9.81, "unit": "%"},
      {"measurement": "Activity", "setting": "[6]", "value": 36.98, "unit": "%"},
      {"measurement": "pKa", "setting": "[7]", "value": 3.1},
      {"measurement": "Activity", "setting": "[8]", "value": 251.82, "unit": "%"},
      {"measurement": "Endosteal mineralizing surface", "setting": "[9]", "value": 29.4, "unit": "%"},
      {"measurement": "Activity", "setting": "[10]", "value": 8.51, "unit": "%"},
      {"measurement": "Activity", "setting": "[11]", "value": 39.48, "unit": "%"},
      {"measurement": "Activity", "setting": "[12]", "value": 2.23, "unit": "%"},
      {"measurement": "Marrow area", "setting": "[13]", "value": 0.82, "unit": "mm²"},
      {"measurement": "Periosteal mineral apposition rate", "setting": "[14]", "value": 0.49, "unit": "µm day-1"},
      {"measurement": "Derived trabecular thickness", "setting": "[15]", "value": 80.6, "unit": "µm"},
      {"measurement": "Directly measured thickness", "setting": "[16]", "value": 118, "unit": "µm"},
      {"measurement": "Derived trabecular number", "setting": "[17]", "value": 4.44, "unit": "mm-1"},
      {"measurement": "Marrow area", "setting": "[18]", "value": 0.86, "unit": "mm²"},
      {"measurement": "Periosteal mineral apposition rate", "setting": "[19]", "value": 0.31, "unit": "µm/day"},
      {"measurement": "Trabecular thickness", "setting": "[20]", "value": 44, "unit": "µm"},
      {"measurement": "Trabecular no.", "setting": "[21]", "value": "0.87 1/mm"},
      {"measurement": "Activity", "setting": "[22]", "value": 23.66, "unit": "%"},
      {"measurement": "IC50", "setting": "[23]", "value": "> 10", "unit": "µM"},
      {"measurement": "Derived trabecular thickness", "setting": "[24]", "value": 78.7, "unit": "µm"},
      {"measurement": "Endosteal mineralizing surface", "setting": "[25]", "value": 22.28, "unit": "%"},
      {"measurement": "Activity", "setting": "[26]", "value": 31.04, "unit": "%"},
      {"measurement": "Trabecular thickness", "setting": "[27]", "value": 45.5, "unit": "µm"},
      {"measurement": "Mineral apposition rate", "setting": "[28]", "value": 0.71, "unit": "µm/day"},
      {"measurement": "Mineral apposition rate", "setting": "[29]", "value": 1.01, "unit": "µm/day"}
    ]}
  ]
}
